Among the data in ChEMBL document CHEMBL1144425, “Design of benzophenone-containing photoactivatable linear vasopressin antagonists: pharmacological and photoreactive properties” (J Med Chem, 2005) are Ki values, retold here.

Sequence of Vasopressin V1a receptor (Rattus norvegicus, UniProt P30560) (P30560 whole entry): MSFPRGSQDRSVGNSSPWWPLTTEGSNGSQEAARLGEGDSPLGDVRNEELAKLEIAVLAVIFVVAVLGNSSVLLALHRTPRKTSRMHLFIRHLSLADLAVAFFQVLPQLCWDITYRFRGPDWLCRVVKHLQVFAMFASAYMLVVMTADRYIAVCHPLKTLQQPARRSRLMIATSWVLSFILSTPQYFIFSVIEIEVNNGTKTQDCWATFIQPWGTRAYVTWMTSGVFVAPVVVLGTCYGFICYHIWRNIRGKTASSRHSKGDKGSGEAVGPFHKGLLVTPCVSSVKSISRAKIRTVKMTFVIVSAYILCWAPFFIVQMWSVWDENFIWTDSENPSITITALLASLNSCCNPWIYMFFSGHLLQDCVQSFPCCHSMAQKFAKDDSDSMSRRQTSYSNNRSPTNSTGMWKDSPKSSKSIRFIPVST

One assay has as its target Vasopressin V1a receptor (Rattus norvegicus, UniProt P30560). Nature of the assay: Binding affinity against rat vasopressin V1a receptor.
Details: not given
As a reminder, the Ki is a dissociation constant, usually derived from enzyme kinetics or from competition with a known ligand. Compound `COc1ccc(C[C@@H](NC(=O)CCCc2ccc(N=[N+]=[N-])cc2)C(=O)N[C@@H](Cc2ccccc2)C(=O)N[C@@H](CCC(N)=O)C(=O)N[C@@H](CC(N)=O)C(=O)N[C@@H](CCCNC(=N)N)C(=O)N2CCC[C@H]2C(=O)N[C@@H](CCCNC(=N)N)C(=O)N[C@@H](Cc2ccc(O)c(I)c2)C(N)=O)cc1` had a Ki of 0.18 nM.

For another assay, the target named is Vasopressin V1a receptor (Homo sapiens, UniProt P37288). Nature of the assay: Binding affinity against human vasopressin V1a receptor expressed in CHO cells.
Sequence of Vasopressin V1a receptor (Homo sapiens, UniProt P37288) (P37288 whole entry): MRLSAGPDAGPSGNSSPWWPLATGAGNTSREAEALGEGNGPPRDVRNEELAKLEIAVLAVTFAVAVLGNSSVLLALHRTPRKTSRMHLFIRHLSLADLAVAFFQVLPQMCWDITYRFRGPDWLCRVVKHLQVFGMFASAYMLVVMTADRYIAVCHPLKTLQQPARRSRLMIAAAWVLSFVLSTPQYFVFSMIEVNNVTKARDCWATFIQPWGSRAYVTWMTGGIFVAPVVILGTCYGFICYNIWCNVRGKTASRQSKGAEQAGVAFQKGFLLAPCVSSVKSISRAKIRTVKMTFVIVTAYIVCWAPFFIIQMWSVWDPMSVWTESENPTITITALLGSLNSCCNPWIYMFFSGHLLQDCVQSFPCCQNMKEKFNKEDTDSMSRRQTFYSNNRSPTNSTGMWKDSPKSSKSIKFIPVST
Details: not given
It counts as cell-based. A digest of the protocol: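 Competition binding on membranes of CHO cells expressing the human V1a receptor (2 to 3 µg protein). Each compound was tested at 10^-12 to 10^-6 M against a radioiodinated linear antagonist (45-80 pM). Incubation was 1 h at 30 °C in 50 mM Tris, 5 mM MgCl2, pH 7.4, with 1 mg/mL BSA, in triplicate, then GF/C filtration. Data were fitted by nonlinear least-squares regression.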
`NC(=O)CC[C@H](NC(=O)[C@H](Cc1ccccc1)NC(=O)[C@@H](Cc1ccc(C(=O)c2ccccc2)cc1)NC(=O)Cc1ccccc1)C(=O)N[C@@H](CC(N)=O)C(=O)N[C@@H](CCCN=C(N)N)C(=O)N1CCC[C@H]1C(=O)N[C@@H](CCCN=C(N)N)C(=O)N[C@@H](Cc1ccc(O)c(I)c1)C(N)=O` came in with a Ki of 0.8 nM.
The same measure, in the same setting: in the case of `COc1ccc(C[C@@H](NC(=O)c2ccc(C(=O)c3ccccc3)cc2)C(=O)N[C@@H](Cc2ccccc2)C(=O)N[C@@H](CCC(N)=O)C(=O)N[C@@H](CC(N)=O)C(=O)N[C@@H](CCCN=C(N)N)C(=O)N2CCC[C@H]2C(=O)N[C@@H](CCCN=C(N)N)C(=O)N[C@@H](Cc2ccc(O)c(I)c2)C(N)=O)cc1` it was 18 nM; in that of `N=C(N)NCCC[C@H](NC(=O)[C@@H]1CCCN1C(=O)[C@H](CCCNC(=N)N)NC(=O)[C@H](CC(N)=O)NC(=O)[C@H](CCC(N)=O)NC(=O)[C@H](Cc1ccccc1)NC(=O)[C@H](Cc1ccc(C(=O)c2ccccc2)cc1)NC(=O)Cc1ccccc1)C(=O)N[C@@H](Cc1ccc(O)c(I)c1)C(N)=O`, 2.5 nM.

Still in this assay, the particulars now being: cho.
Compound `N=C(N)NCCC[C@H](NC(=O)[C@@H]1CCCN1C(=O)[C@H](CCCNC(=N)N)NC(=O)[C@H](CC(N)=O)NC(=O)[C@H](CCC(N)=O)NC(=O)[C@H](Cc1ccccc1)NC(=O)[C@@H](N)Cc1ccc(C(=O)c2ccccc2)cc1)C(=O)N[C@@H](Cc1ccc(O)c(I)c1)C(N)=O` returned a Ki of 148 nM.
On to `COc1ccc(C[C@@H](NC(=O)C(N)Cc2ccc(C(=O)c3ccccc3)cc2)C(=O)N[C@@H](Cc2ccccc2)C(=O)N[C@@H](CCC(N)=O)C(=O)N[C@@H](CC(N)=O)C(=O)N[C@@H](CCCNC(=N)N)C(=O)N2CCC[C@H]2C(=O)N[C@@H](CCCNC(=N)N)C(=O)N[C@@H](Cc2ccc(O)c(I)c2)C(N)=O)cc1` (stereo not given in full), for which the Ki is 462 nM.
Still for that read-out and setting: in the case of `NC(=O)CC[C@H](NC(=O)[C@H](Cc1ccccc1)NC(=O)[C@H](N)Cc1ccc(C(=O)c2ccccc2)cc1)C(=O)N[C@@H](CC(N)=O)C(=O)N[C@@H](CCCN=C(N)N)C(=O)N1CCC[C@H]1C(=O)N[C@@H](CCCN=C(N)N)C(=O)N[C@@H](Cc1ccc(O)c(I)c1)C(N)=O` it was 20 nM; in that of `CC(=O)N[C@@H](Cc1ccc(C(=O)c2ccccc2)cc1)C(=O)N[C@@H](Cc1ccccc1)C(=O)N[C@@H](CCC(N)=O)C(=O)N[C@@H](CC(N)=O)C(=O)N[C@@H](CCCNC(=N)N)C(=O)N1CCC[C@H]1C(=O)N[C@@H](CCCNC(=N)N)C(=O)N[C@@H](Cc1ccc(O)c(I)c1)C(N)=O`, 1490 nM; in that of `CC(=O)N[C@H](Cc1ccc(C(=O)c2ccccc2)cc1)C(=O)N[C@@H](Cc1ccccc1)C(=O)N[C@@H](CCC(N)=O)C(=O)N[C@@H](CC(N)=O)C(=O)N[C@@H](CCCNC(=N)N)C(=O)N1CCC[C@H]1C(=O)N[C@@H](CCCNC(=N)N)C(=O)N[C@@H](Cc1ccc(O)c(I)c1)C(N)=O`, 24 nM.
Same read-out and setting: the value for `COc1ccc(C[C@@H](NC(=O)CNC(=O)c2ccc(C(=O)c3ccccc3)cc2)C(=O)N[C@@H](Cc2ccccc2)C(=O)N[C@@H](CCC(N)=O)C(=O)N[C@@H](CC(N)=O)C(=O)N[C@@H](CCCCN)C(=O)N2CCC[C@H]2C(=O)N[C@@H](CCCNC(=N)N)C(=O)N[C@@H](Cc2ccc(O)c(I)c2)C(N)=O)cc1` was 115 nM.
